The results in this text go back to ChEMBL document CHEMBL1156386, “New cytotoxic butanolides from Litsea acutivena” (2001).

The structures appear in SMILES notation. Values after ≈ are worked out from the molar mass of the structure shown. Some results are limits rather than exact numbers.

Format in all cases: functional
Experiment [1] has as its system HT-29. Briefly: Cytotoxicity against human HT-29 cells after 6 days by MTT assay. The settings on record: HT-29, 144 h, read-out: ED50 (the source's name). The procedure, abridged:
(§1)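 A549 grown in EMEM with Earle's salts, 0.1 mM nonessential amino acids and 10% heat-inactivated FCS; HT-29 in RPMI 1640 with 10% heat-inactivated FCS; 37 °C, 5% CO2. Seeded 1000 cells/well. Eight concentrations spanning a 128-fold range, triplicate. After 6 days, MTT (1 mg/mL) added for 5 h, formazan dissolved in DMSO, A540. ED50 = 50% absorbance reduction versus untreated cells.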
A general note: Formazan colour is commonly taken as a measure of viable cells.

The subject of experiment [2] is P388. Briefly: Cytotoxicity against mouse P388 cells after 3 days by MTT assay. The settings on record: P388, 72 h, read-out: ED50 (the source's name). A digest of the protocol: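 P-388 cells in Fisher's medium with 10% heat-inactivated FCS at 37 °C, 5% CO2. Cultures set up at 1500 cells/well in 200 µL. Compounds added at eight concentrations in triplicate. After 3 days, cells counted by MTT: formazan dissolved in DMSO, absorbance at 540 nm. ED50 = concentration giving 50% absorbance reduction versus untreated cells.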

The test system of experiment [3] is A549. Kind of experiment: Cytotoxicity against human A549 cells after 6 days by MTT assay. Conditions: A549, 144 h, read-out: ED50 (the source's name). A digest of the protocol: as §1

Consider `C=Cc1cc(OC)c2oc(-c3ccc(O)c(OC)c3)cc2c1` [DEHYDROXYMETHYLAILANTHOIDOL], for which the EC50 in experiment [1], in experiment [2] and in experiment [3] was greater than 50 µg/mL throughout.

For `C=C1OC(=O)/C(=C\CCCCCCCCCCC)[C@@H]1O` [ISOLICOMOLIDE D], the EC50 in experiment [1] came to 2.11 µg/mL (≈ 7.52 µM); in experiment [2], 2.97 µg/mL (≈ 10.6 µM); in experiment [3], 2.9 µg/mL (≈ 10.3 µM).

`CCCCCCCCC/C=C1/C(=O)O[C@@](C)(OC)[C@H]1O` [LITSEAKOLIDE D]: the EC50 was 2 µg/mL (≈ 7.03 µM) in experiment [1], 1.73 µg/mL (≈ 6.08 µM) in experiment [2] and 2.85 µg/mL (≈ 10 µM) in experiment [3].

With `CCCCCCCCC/C=C1\C(=O)O[C@@](C)(OC)[C@H]1O` [LITSEAKOLIDE E], the EC50 in experiment [1] was 3.69 µg/mL (≈ 13 µM); in experiment [2], 2.94 µg/mL (≈ 10.3 µM); in experiment [3], 4.89 µg/mL (≈ 17.2 µM).

For `CCCCCCCCC/C=C1/C(=O)O[C@@](C)(OC)[C@@H]1O` [LITSEAKOLIDE F], the EC50 in experiment [1] came out at 4.39 µg/mL (≈ 15.4 µM); in experiment [2], 2.04 µg/mL (≈ 7.17 µM); in experiment [3] it was 2.01 µg/mL (≈ 7.07 µM).

For `CCCCCCCCC/C=C1\C(=O)O[C@@](C)(OC)[C@@H]1O` [LITSEAKOLIDE G], the EC50 in experiment [1] turned out to be 2.73 µg/mL (≈ 9.6 µM); in experiment [2], 0.97 µg/mL (≈ 3.41 µM); in experiment [3], 1.94 µg/mL (≈ 6.82 µM).

With `CO[C@H](C(=O)[C@@H](O)[C@@H](C)O)[C@@H]1Cc2cc3cc(O[C@H]4C[C@@H](O[C@@H]5C[C@@H](O)[C@H](O)[C@@H](C)O5)[C@H](O)[C@@H](C)O4)c(C)c(O)c3c(O)c2C(=O)[C@H]1O[C@H]1C[C@@H](O[C@@H]2C[C@@H](O)[C@@H](O[C@@H]3C[C@](C)(O)[C@H](O)[C@@H](C)O3)[C@@H](C)O2)[C@H](O)[C@@H](C)O1` [PLICAMYCIN], the EC50 came to 0.08 µg/mL (≈ 0.0737 µM) in experiment [1], 0.06 µg/mL (≈ 0.0553 µM) in experiment [2] and 0.07 µg/mL (≈ 0.0645 µM) in experiment [3].
